This is a sample that favours compounds with a hit; in the whole collection about 4.1% have one here.
hERG protect = compounds protecting human hERG from proarrhythmic drug block; Q12809; AID 1511; CHO-hERG, FluxOR thallium flux, dofetilide IC70 present; activation (rescue from dofetilide block), less the hit threshold, % at 10 µM; actives 0.51% (n = 310,000);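 active = activation above the mean of controls blocked by dofetilide plus 5 SD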;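 note: thallium influx through hERG after potassium depolarization seen as dye fluorescence rise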
KCNQ1 act = human KCNQ1 channel potentiation or activation. P51787. CHO-K1 KCNQ1, thallium flux FluxOR fluorescence; active compounds read high. B-score at 10 µM. actives 0.35% (n = 310,000). AID 2648;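 active = fluorescence ratio B-score, a plate-corrected score, at least three library SD, with initial intensity B-score within 5 SD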
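Test system: CHO-K1 cells stably expressing KCNQ1 / Medium: assay buffer / Also added: depolarizing K+/Tl+ stimulus, K2SO4 and Tl2SO4 each 12.5 mM in 5x stock / Incubation: 90 min dye loading and 20 min compound exposure, both at room temperature / Signal: thallium influx via FluxOR fluorescence, kinetic imaging / Evaluation: B score of baseline-normalized fluorescence ratio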
KCNK9 inh = inhibitors of human KCNK9 two-pore domain potassium channel; Q9NPC2; HEK293 KCNK9, FluxOR thallium flux fluorescence; active compounds read low; actives 1.2% (n = 310,000); B-score at 10 µM;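 active = ratio B-score over 3 SD below the library mean, with starting fluorescence within 5 SD of its mean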;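 note: negative B-score means less thallium flux so channel inhibition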
Target sequence (Q9NPC2 whole entry, looked up, the tested form may be a part): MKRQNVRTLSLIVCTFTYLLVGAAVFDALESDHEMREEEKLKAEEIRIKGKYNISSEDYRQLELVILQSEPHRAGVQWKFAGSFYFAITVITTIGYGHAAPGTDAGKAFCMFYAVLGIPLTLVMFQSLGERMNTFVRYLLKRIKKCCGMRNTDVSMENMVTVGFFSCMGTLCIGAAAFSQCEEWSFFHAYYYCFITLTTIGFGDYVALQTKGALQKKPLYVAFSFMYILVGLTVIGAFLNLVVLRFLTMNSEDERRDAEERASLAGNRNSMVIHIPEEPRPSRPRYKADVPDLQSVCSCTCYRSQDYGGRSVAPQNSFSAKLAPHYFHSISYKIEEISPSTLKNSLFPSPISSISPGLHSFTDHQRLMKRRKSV
KCNQ1 inh = blocks the human KCNQ1 potassium channel; P51787; CHO-K1 KCNQ1, FluxOR thallium flux fluorescence; active compounds read high; B-score at 10 µM; actives 1.3% (n = 310,000);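 active = compounds whose thallium flux B-score, printed positive for inhibition, exceeds three library SD while starting fluorescence stays within three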;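 note: channel opened by potassium depolarization with thallium stimulus after 20 min compound exposure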
KCNK3 inh = human KCNK3 channel inhibition, primary screen; O14649; CHO-KCNK3 thallium flux, FluxOR fluorescence; active compounds read low; B-score at 10 µM; actives 0.84% (n = 340,000); AID 602410;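 active = B-score under library mean minus 4 SD, starting fluorescence ratio at most library mean plus 5 SD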;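 note: more negative B-score means stronger inhibition of thallium flux through KCNK3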
Target sequence (O14649 whole entry, looked up): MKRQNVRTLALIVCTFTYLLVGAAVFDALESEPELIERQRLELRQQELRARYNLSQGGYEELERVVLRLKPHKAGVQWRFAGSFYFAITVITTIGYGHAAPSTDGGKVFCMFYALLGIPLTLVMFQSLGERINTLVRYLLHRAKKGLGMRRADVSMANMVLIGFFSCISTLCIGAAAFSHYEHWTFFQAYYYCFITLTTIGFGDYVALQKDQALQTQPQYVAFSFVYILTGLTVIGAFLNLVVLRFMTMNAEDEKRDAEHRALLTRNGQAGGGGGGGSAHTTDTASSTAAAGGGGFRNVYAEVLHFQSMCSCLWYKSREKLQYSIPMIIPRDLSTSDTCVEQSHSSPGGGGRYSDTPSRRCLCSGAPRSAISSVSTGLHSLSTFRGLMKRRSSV
KCC2 mod = KCC2 (human) Cl- transport modulation | actives 2.2% (n = 190,000) | KCC2 cells, thallium flux FluoZin-2 fluorescence | B-score of Tl+ flux slope (higher = more flux/activation; lower = inhibition) at 10 µM;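 active = thallium flux slope and its plate-corrected score both differing from the plate sample mean at a set confidence after two filtering rounds, in either direction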;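 note: slope of fluorescence scaled to starting intensity during 10 to 20 s after thallium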
KCC2 sec1 = confirmation of human KCC2 transport modulators. shares compounds with KCC2 mod. HEK293-KCC2, thallium flux, FluoZin2 fluorescence; active compounds read high. normalised thallium flux (F/F0 slope) at 10 µM. actives 15% (n = 3,700). AID 1713;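 active = thallium flux slope above the same plate's solvent-only control mean plus 3 SD; inconclusive = the two replicate wells disagree; inactive = no significant difference from solvent-only control wells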
KCC2 bumet counter = thallium flux despite bumetanide block in KCC2 cells, secondary assay 3; shares compounds with KCC2 mod; AID 1714; HEK293-KCC2 + bumetanide/ouabain, thallium flux FluoZin2; active compounds read high; actives 49% (n = 3,700); normalized thallium flux at 10 µM;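 active = thallium entry rate above the same plate's blocked-transporter control wells by more than 3 SD; inconclusive = the two repeat wells disagree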;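 note: raw slope of fluorescence over initial fluorescence between 10 and 20 s after thallium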
KCC2 secondary2 = KCC2 (human) modulation, second secondary assay. shares compounds with KCC2 mod. HEK293-KCC2, thallium flux FluoZin2 fluorescence; actives lie on both sides; F/F0 rise rate, 10–20 s post-thallium. normalized thallium flux at 10 µM. actives 23% (n = 3,700). AID 1715;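 active = thallium flux slope more than 3 SD above or below the plate's solvent-only control mean, mostly below; inconclusive = the two repeat wells disagreed; inactive = no significant shift from solvent-only controls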
HEK counter1 = parental HEK flux effect, counter-screen; HEK293 parental cells, thallium flux FluoZin2, ouabain; baseline-ratio fluorescence slope, 10–20 s after thallium; actives 46% (n = 3,700); shares compounds with KCC2 mod; AID 1716; thallium flux rate (normalised fluorescence) at 10 µM;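 active = thallium flux rate significantly above the same plate's solvent-only control wells, beyond their mean plus 3 SD; inconclusive = the two replicate wells gave conflicting results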
KCC2 ouabain = modulates human KCC2 on retest with ouabain. shares compounds with KCC2 mod. HEK293-KCC2, thallium flux FluoZin2 fluorescence; bidirectional: low = inhibitor, high = activator. raw Tl+ flux slope (below DMSO = inhibition, above = activation) at 10 µM. actives 48% (n = 3,700). AID 1717;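 active = thallium flux slope beyond 3 SD from same-plate DMSO control mean in most replicates, usually higher, sometimes lower; inconclusive = repeat tests gave conflicting results; inactive = no significant difference from controls in most replicates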;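 note: slope of initial-normalized fluorescence between seconds 10 and 20 after thallium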
HEK293 Tl flux2 = counter-screen for KCC2 modulators: effect in parental HEK293 cells. shares compounds with KCC2 mod. thallium flux FluoZin-2 fluorescence slope. thallium flux slope at 10 µM. actives 33% (n = 3,700). AID 1718;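 active = thallium flux slope above the same plate's solvent-control mean plus 3 SD in both duplicate wells; inconclusive = duplicate wells that disagreed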;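 note: run without ouabain in cells lacking the KCC2 cotransporter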
Hits are given with their value; – = inactive; ? = inconclusive; · = no result given.

SMILES	hERG protect	KCNQ1 act	KCNK9 inh	KCNQ1 inh	KCNK3 inh	KCC2 mod	KCC2 sec1	KCC2 bumet counter	KCC2 secondary2	HEK counter1	KCC2 ouabain	HEK293 Tl flux2
CCOc1ccccc1N1CCN(Cc2ccco2)CC1	–	–	–	–	–	–	·	·	·	·	·	·
CCOc1cc(C(=S)N2CCCC2)ccc1OC(=O)Cc1ccc(F)cc1	–	–	–	–	–	–	·	·	·	·	·	·
O=C(Nc1nc(COc2ccccc2)cs1)C1CCC1	–	–	–	–	–	-4.3	–	–	?	–	0.013	?
COc1ccc(N=Cc2nc(-c3ccccc3)oc2OC(=O)c2ccccc2)cc1	–	–	–	–	–	–	·	·	·	·	·	·
N#Cc1c(NC(=O)c2ccccc2Cl)n(Cc2ccccc2)c2nc3ccccc3nc12	·	·	·	·	–	-4.6	–	–	–	0.0051	0.014	–
C/C(=N\NC(=S)NC1CCCCC1)c1c(F)cccc1F	–	–	–	–	–	22	0.014	0.066	–	0.021	0.046	0.011
Cc1ccc(S(=O)(=O)N2CCCCC2)cc1NC(=O)CNc1ccc(C(F)(F)F)cc1	–	–	–	–	–	·	·	·	·	·	·	·
O=C(Nc1nc2c(s1)CN(Cc1ccccc1)CC2)C1CCCC1	–	–	–	–	–	-3	–	–	–	–	?	–
COc1cc(C(=S)N2CCOCC2)ccc1OC(=O)Cc1ccc(F)cc1	–	–	–	–	–	-4.8	–	–	0.028	–	0.015	–
CC(=O)CCC(=O)N1CCCC(CNC(=O)c2ccc(-c3ccccc3)cc2)C1 (configuration not stated)	–	–	–	–	–	–	·	·	·	·	·	·
N#C/C(=C(/O)COC(=O)c1ccccc1O)c1nc2ccccc2s1	–	–	–	–	–	-5.1	–	–	–	–	0.016	–
Nn1c(-c2cccc(O)c2)nnc1-c1cccc(O)c1	·	·	·	·	–	·	·	·	·	·	·	·
C=CCN1C(=O)N(/C=C/C)c2cccc3cccc1c23	–	–	–	–	–	7.6	–	–	–	0.0057	–	–
COc1cccc(C(=O)NNC(=O)c2sccc2-n2cccc2)c1	–	–	–	–	–	5.9	–	0.012	–	0.012	–	0.014
O=C(NC1CC1)c1cccc(NC(=O)C2CCCC2)c1	·	·	·	·	–	·	·	·	·	·	·	·
CN1/C(=C/C(=O)C2CCC2)Sc2ccccc21	–	–	–	–	–	-4.56	–	–	0.0216	–	0.0139	–
O=C(CSc1nc2ccccc2n1CCc1ccccc1)NC1CCS(=O)(=O)C1 (configuration not stated)	–	–	–	–	–	7.2	–	0.021	–	0.011	0.028	0.011
O=C(CN1C(=O)NC2(CCCC2)C1=O)Nc1cc(Cl)ccc1N1CCCCC1	–	–	–	–	–	·	·	·	·	·	·	·
COc1ccc(NC(=O)CSCC(=O)N2c3ccccc3CCc3ccccc32)cc1	–	–	–	–	–	–	·	·	·	·	·	·
O=C(Nc1nccs1)c1nc(-c2ccccc2)n(-c2ccccc2)n1	–	–	–	–	–	5.3	–	0.023	–	0.011	–	–
CCCCOC(=O)C1=C(C)NC2=C(C(=O)CCC2)C1c1cc(OC)ccc1OC (configuration not stated)	–	–	–	–	–	7.5	–	–	–	–	–	–
COc1cccc(C(=O)Nc2cccc3ccccc23)c1	–	–	–	–	–	·	·	·	·	·	·	·
COc1ccc(N2C(=O)/C(=C/c3cccs3)NC2=S)cc1	–	–	–	–	–	8.7	0.013	0.022	–	0.024	0.032	0.011
FC(F)Sc1nc2ccccc2[nH]1	–	–	–	–	–	50.3	0.026	0.113	0.0481	0.0502	0.0512	0.0244
Cc1cc(C)c(S(=O)(=O)NCc2nc3nc(C)cc(C)n3n2)c(C)c1	–	–	–	–	–	·	·	·	·	·	·	·
SMILES	hERG protect	KCNQ1 act	KCNK9 inh	KCNQ1 inh	KCNK3 inh	KCC2 mod	KCC2 sec1	KCC2 bumet counter	KCC2 secondary2	HEK counter1	KCC2 ouabain	HEK293 Tl flux2
CC(NC(=O)CCc1nnc(-c2ccc(-c3ccccc3)cc2)o1)c1nccs1 (configuration not stated)	–	–	–	–	–	-4.1	–	–	0.024	–	–	–
CCOC(=O)c1c(C)c(C(=O)NCc2ccccn2)c(C)n1CC	–	–	–	–	–	8.3	–	–	–	–	–	–
CCCn1c(N)c(C(=O)CSc2nnc(C3CC3)n2C2CC2)c(=O)[nH]c1=O	·	·	·	·	–	·	·	·	·	·	·	·
COc1ccc(S(=O)(=O)Nc2cc(Sc3ncn[nH]3)c(O)c3ccccc23)cc1	·	·	·	·	·	–	·	·	·	·	·	·
CCOc1ccc2c(C)nc(NC3=NC(C)(C)C=C(C)N3)nc2c1	–	–	–	–	–	–	·	·	·	·	·	·
CN(C)c1ccc(/C=C/c2cc[n+]([O-])cc2)cc1	–	–	–	–	·	–	·	·	·	·	·	·
CSCC(=O)N1CCCC(CNC(=O)c2ccc(-c3ccccc3)cc2)C1 (configuration not stated)	–	–	–	–	–	-6.3	–	–	0.03	–	0.015	–
COc1ccc(Nc2nc(NCC3CCCO3)c3ccccc3n2)c(OC)c1 (configuration not stated)	–	–	–	–	–	–	·	·	·	·	·	·
Cc1onc(-c2ccccc2Cl)c1C(=O)NCCN1Cc2ccccc2C1=O	–	–	–	–	–	·	–	–	–	–	–	–
O=C1CCCc2c1[nH]c1ccc(CN3CCCCC3)cc21	–	–	–	–	–	-5.07	–	–	–	–	–	–
